# Redox H2O2 prof: compounds producing H2O2 with reducing agent – biochemical, NIH compound library profiling, artefact control for MLSCN library redox annotation, primary screen | DTT-dependent redox cycling H2O2, phenol red/HRP absorbance; 100% = 100 µM peroxide control, 0% = buffer | activation, % at 10 µM | 200,000 tested, 0.03% active;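 active = activation of at least 50% relative to the plate's high and low controls in the primary single-dose screen; inactive = activation below 50%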;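 note: compound incubated with DTT at 0.8 mM final as the reducing agent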
# Lmaj promast: reduces viability of Leishmania major promastigotes | AID 1063 | resazurin fluorescence viability | 200,000 tested, 9% active | inhibition, % at 10 µM;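 note: promastigotes grown with compound for 44 hours at 28 °C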
# Diaph inh CS: diaphorase inhibition or chemical oxidation counter-screen; diaphorase resazurin-to-resorufin fluorescence, NADH, 16 min; bacterial (C. kluyveri) enzyme, not human; inhibition, % at 20 µM; 190,000 tested, 0.69% active; AID 1217;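 active = primary screen inhibition at 20 µM above a set limit, cut at about 50% in these data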;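 note: plate controls were DMSO with full reaction for no effect and wells lacking NADH for full effect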
#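 Detection: fluorescence of resorufin formed from resazurin, Ex 544/Em 590 nm; test system: Clostridium kluyveri diaphorase enzyme; amount: 0.14 U/mL diaphorase, enzyme working solution; times: 16-min room-temperature incubation before reading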
# PfGluPho inh: PfG6PD (Plasmodium falciparum) enzyme inhibition | PfGluPho enzyme, NADPH resazurin-diaphorase fluorescence | inhibition, % at 20 µM | 350,000 tested, 0.78% active;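 active = inhibition reaching at least a set limit at 20 µM in the primary screen, cut at about 59% in these data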;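 note: 0% = DMSO wells with substrate and 100% = DMSO wells lacking glucose-6-phosphate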
# Diaph act CS: diaphorase activation or chemical reduction counter-screen; Diaphorase/resazurin coupled assay, resorufin fluorescence, 16 min; active compounds read high; 1 = vehicle wells, 0 = NADH-free wells; activation factor at 20 µM; 190,000 tested, 0.005% active; AID 1229;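 active = diaphorase activity raised at least twofold by the compound at 20 µM; inactive = activation factor below 2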
#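 Assay system: bacterial diaphorase enzyme (C. kluyveri) / Input: enzyme 0.07 U/mL final / Medium: 50 mM HEPES pH 7.4 with 4.542 mM MgCl2, 0.005% Tween 20 / Doses: single compound dose of 20 µM, 1% DMSO final / Incubation: 16 min enzyme reaction, ambient temperature / Signal: fluorescence, excitation 544 nm and emission 590 nm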
# G6PDH counter: counter-screen for G6PDH assay hits: L. mesenteroides G6PDH inhibition | 200,000 tested, 0.12% active | Purified L. mesenteroides G6PDH, diaphorase/resazurin coupled fluorescence, 45 min | AID 1020 | inhibition, % at 5 µM
# An asterisk follows results filed as active; x = no result shown. This is one part of a sample in which hits are shown more often than they occur. Cut-off read from the data, not from the text of the source, unless noted: active = inhibition above about 50%; inactive = the rest.
SMILES,Redox H2O2 prof,Lmaj promast,Diaph inh CS,PfGluPho inh,Diaph act CS,G6PDH counter
C1CCN(c2nc(N3CCCC3)nc(N3CCNCC3)n2)C1,-3,100*,6,x,0.9,6
CC(C)N(CC#CC(O)(c1ccccc1)c1ccccc1)CCO,0,2,7,0,0.9,2
Nc1nc2ccc([N+](=O)[O-])cc2[nH]1,x,x,x,2,x,x
Cc1ccc(-c2nc3c(=O)n(C)c4ccccc4c3o2)cc1,1,63*,16,14,0.8,3
Cc1ccc(-c2[nH]ncc2C(=O)c2ccc(Br)cc2)c(O)c1,x,x,x,11,x,x
CCOc1ccc(CN2CCN(Cc3nc(C(C)C)cs3)CC2CCO)cc1 (centres undefined),-2,81*,4,11,1,2
N#CC(C#N)=Cc1cc2ccccc2nc1N1CCCCC1,0,82*,7,9,0.9,6
CSCc1nc2scc(-c3ccccc3)c2c(=O)[nH]1,-1,18,0,-1,1,11
COc1cc2c(cc1OC)CN(c1nc(CN3CCCCC3)nc3sc4c(c13)CCCC4)CC2,x,99*,3,5,1,-3
Cc1cc(C(=O)CSc2nc3ccccc3[nH]2)c(C)n1Cc1ccco1,0,95*,24,7,0.8,7
COC(=O)c1ccc(COC(=O)c2ccc(CS(=O)(=O)c3ccc(C)cc3)cc2)cc1,1,-3,-2,-2,1,0
CCOc1ccc(NC(=O)c2ccccc2NS(=O)(=O)c2ccc(F)cc2)c([N+](=O)[O-])c1,-1,71*,0,-26,1,0
O=C(/C=C/c1ccccc1)NC(=S)NNC(=O)c1ccco1,1,41,52*,-35,0.5,2
CCNC(=S)N(CCc1ccccc1C)Cc1cc2cc(OC)c(OC)cc2[nH]c1=O,0,75*,28,9,0.7,-19
Cn1c(CNC(=O)c2ccccc2F)nnc1SCC(=O)c1ccccc1,x,x,x,6,x,x
O=C1c2cccc(OCC(=O)N3CCCc4ccccc43)c2CCN1Cc1ccc(F)cc1,0,95*,22,-5,0.8,-2
CC1CC(C)(C)NC(=S)N1CC(=O)NCc1ccc2c(c1)OCO2 (centres undefined),-2,2,8,-7,0.9,0
Cc1cc(NC(=O)c2ccc3c(c2)OCO3)ccc1NC(=O)c1ccco1,1,7,12,15,0.9,0
CC(=O)OCCN(C)c1cc(SC(C)C)c2nonc2c1[N+](=O)[O-],0,10,11,12,0.9,14
Cc1ccc(S(=O)(=O)NCCCNS(C)(=O)=O)cc1,1,-6,2,-1,1,6
C/C(=N\NC(=O)c1ccc([N+](=O)[O-])cc1)c1c(O)cc(C)oc1=O,0,-3,12,-14,0.9,1
CC(SCc1ccccc1)C(=O)Nc1ccccc1-c1ccccc1 (centres undefined),0,57*,12,-11,0.9,1
CC1(C)CC(=O)/C(=C\c2cccc([N+](=O)[O-])c2)C(C)(C)N1,0,100*,-1,-27,1,14
COC(=O)C1=C(C(=O)OC)[C@@H]2N(C)c3ccccc3[C@@]23C[C@@H](CO)N(C(=O)NCCBr)C3=N1,x,x,x,0,x,x
O=C(CC1Sc2ncnn2C1=O)Nc1ccccc1 (centres undefined),0,100*,23,7,0.8,1
SMILES,Redox H2O2 prof,Lmaj promast,Diaph inh CS,PfGluPho inh,Diaph act CS,G6PDH counter
COc1ccc(-c2cnnn2-c2ccc(NC(=O)c3ccc(S(=O)(=O)N4CCCCC4)cc3)cc2)cc1,0,99*,21,3,0.8,6
OCC1(CCc2ccccc2)CCN(Cc2cc(Cl)ccc2O)CC1,0,-2,20,-5,0.8,16
COc1ccc(Br)cc1CN(C)C(=O)c1cnc(C)cn1,x,x,x,-5,x,x
CCC1CN(C(=O)NCc2ccccc2)c2ccccc2O1 (centres undefined),x,x,x,6,x,x
COc1ccc(-c2oc3ncnc(NCCCN4CCOCC4)c3c2-c2ccc(OC)cc2)cc1,2,75*,6,10,0.9,-53
CC(=O)Nc1ccc(NC(=O)C2CC(=O)N(c3ccccc3Cl)C2)cc1 (centres undefined),-1,0,3,-14,1,5
OCC1(Cc2cccc(Cl)c2)CCCN(Cc2ccc3cc(F)ccc3n2)C1 (centres undefined),-1,55*,25,10,0.8,15
CC(C)c1ccc(NC2CCCN(C(=O)CCN3CCOCC3)C2)cc1 (centres undefined),x,x,x,27,x,x
CC(C)(C)CC(C)(C)N=C1NS(=O)(=O)c2cc([N+](=O)[O-])ccc21,-1,100*,23,10,0.8,10
COc1ccc(/C=C/C(=O)OCC(=O)NC2CCCC2)cc1,x,x,x,4,x,x
COC(=O)c1cc(=O)n(-c2ccccc2)c(=Nc2ccccc2)s1,1,87*,10,10,0.9,8
O=C(Nc1ccc(NC(=O)C2CCCCC2)nc1)c1cccs1,0,99*,0,10,1,2
CCOC(=O)N1CCC(N(CCOC)C(=S)Nc2cccc(SC)c2)CC1,0,65*,4,18,1,11
C[C@H](CO)N1C[C@H](C)[C@H](CN(C)S(=O)(=O)c2cccc(C#N)c2)OCc2cnnn2CCCC1=O,x,x,x,-11,x,x
CCn1c(SCc2ccccc2)nnc1C1CCCCC1,1,-4,-3,10,1,6
O=C(CCl)N(c1ccccc1)c1ccccc1,0,77*,31,0,0.7,4
COc1cccc(C2c3[nH]c4ccccc4c3C[C@H]3C(=O)N(c4ccccc4C(=O)NCCCN4CCOCC4)C(=O)N23)c1 (some centres undefined),x,x,x,14,x,x
O=C(Nc1nc(-c2ccc(Cl)s2)cs1)c1ccncc1,17,-3,-2,-7,1,1
COc1ccc(OCCCN2CCCC(C)C2)cc1 (centres undefined),2,97*,5,-8,1,-21
COc1ccc(CN2CCN(CCCc3ccccc3)CC2)c(OC)c1,-2,91*,18,x,0.8,8
O=S(=O)(Nc1cc(Sc2cccc3cccnc23)c(O)c2ccccc12)c1ccccc1,-1,100*,31,x,0.7,20
COc1cc(/C=C2/C(=O)c3cccc([N+](=O)[O-])c3C2=O)c(Br)cc1O,1,100*,50*,19,0.5,-3
